Assay results published in ChEMBL document CHEMBL5705905, “Pharmacological targeting of kinases MST1 and MST2 augments tissue repair and regeneration” (Sci Transl Med, 2016).
Active and inactive are the calls of the source. The calls are words filed in the database; no cut-off is given here.

Experiments:
[1] = tested on: Phosphatidylinositol 4,5-bisphosphate 3-kinase catalytic subunit alpha isoform (Homo sapiens), P42336 [Q546K]; assay: Inhibition of PIK3CA Q546K mutant (unknown origin) assessed as remaining activity at 1 uM by Kinome scan method relative to control
[2] = molecular target: Tyrosine-protein kinase TXK (Homo sapiens) (UniProt P42681); assay: Inhibition of TXK (unknown origin) assessed as remaining activity at 1 uM by Kinome scan method relative to control
[3] = molecular target: Serine/threonine-protein kinase RIO2 (Homo sapiens) (UniProt Q9BVS4); assay: Inhibition of RIOK2 (unknown origin) assessed as remaining activity at 1 uM by Kinome scan method relative to control
Primary hepatocyte = assay: Inhibition of MST1/2 (unknown origin) in mouse Primary hepatocyte cells assessed as H2O2 stimulated MOB1 phosphorylation level at 1 to 3 uM by immunoblot analysis; assay type: cell-based; conditions: dose 1-3 µM
[4] = molecular target: Phosphatidylinositol 5-phosphate 4-kinase type-2 gamma (Homo sapiens, UniProt Q8TBX8); assay: Binding affinity to PIP5K2C (unknown origin) assessed as dissociation constant
[5] = molecular target: Ribosomal protein S6 kinase alpha-2 (Homo sapiens) (UniProt Q15349); assay: Inhibition of N-terminal kinase domain RSK3 (unknown origin) assessed as remaining activity at 1 uM by Kinome scan method relative to control
[6] = Inhibition of recombinant His-tagged full-length MST1 Y101F mutant (unknown origin) expressing in Escherichia coli assessed as MOB1 phosphorylation level incubated for 15 min by immunoblot analysis; parameters: species or system Homo sapiens
[7] = molecular target: Death-associated protein kinase 1 (Homo sapiens) (UniProt P53355); assay: Inhibition of DAPK1 (unknown origin) assessed as remaining activity at 1 uM by Kinome scan method relative to control
How it was run: (§1)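 Active-site-dependent competition-binding profiling (KINOMEscan) at 1 μM against a 468-kinase panel; compound supplied from a 10 mM DMSO stock. Read-out is ctrl% = (test signal − positive control signal)/(negative control signal − positive control signal) × 100. DMSO is the negative control (100%) and a control compound the positive control (0%). Lower ctrl% means tighter binding.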

[8] = molecular target: SNF-related serine/threonine-protein kinase (Homo sapiens) (UniProt Q9NRH2); assay: Inhibition of SNRK (unknown origin) assessed as remaining activity at 1 uM by Kinome scan method relative to control
[9] = molecular target: MAP kinase-interacting serine/threonine-protein kinase 1 (Homo sapiens) (UniProt Q9BUB5); assay: Inhibition of MKNK1 (unknown origin) assessed as remaining activity at 1 uM by Kinome scan method relative to control
[10] = molecular target: Ephrin type-B receptor 6 (Homo sapiens) (UniProt O15197); assay: Inhibition of EPHB6 (unknown origin) assessed as remaining activity at 1 uM by Kinome scan method relative to control
[11] = molecular target: Serine/threonine-protein kinase OSR1 (Homo sapiens) (UniProt O95747); assay: Inhibition of OSR1 (unknown origin) assessed as remaining activity at 1 uM by Kinome scan method relative to control
[12] = tested on: Tyrosine-protein kinase ABL1 (Homo sapiens), P00519 [F317I]; assay: Inhibition of ABL1 F317I mutant (unknown origin) assessed as remaining activity at 1 uM by Kinome scan method relative to control
How it was run: (§2)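 Active-site-dependent competition-binding (KINOMEscan) panel of 468 kinases, test compound at 1 μM (from a 10 mM DMSO stock). Read-out is ctrl% = (test signal − positive control signal)/(negative control signal − positive control signal) × 100. DMSO is the negative control (100%) and a control compound is the positive control (0%). Lower ctrl% means tighter binding.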

[13] = molecular target: Ephrin type-B receptor 2 (Homo sapiens) (UniProt P29323); assay: Inhibition of EPHB2 (unknown origin) assessed as remaining activity at 1 uM by Kinome scan method relative to control
[14] = molecular target: NUAK family SNF1-like kinase 1 (Homo sapiens) (UniProt O60285); assay: Inhibition of ARK5 (unknown origin) assessed as remaining activity at 1 uM by Kinome scan method relative to control; how it was run: as §2
[15] = molecular target: Myosin-IIIa (Homo sapiens) (UniProt Q8NEV4); assay: Inhibition of MYO3A (unknown origin) assessed as remaining activity at 1 uM by Kinome scan method relative to control
[16] = molecular target: MAP kinase-activated protein kinase 2 (Homo sapiens) (UniProt P49137); assay: Inhibition of MAPKAPK2 (unknown origin) assessed as remaining activity at 1 uM by Kinome scan method relative to control
[17] = tested on: Leucine-rich repeat serine/threonine-protein kinase 2 (Homo sapiens), Q5S007 [G2019S]; assay: Inhibition of LRRK2 G2019S mutant (unknown origin) assessed as remaining activity at 1 uM by Kinome scan method relative to control
[18] = molecular target: Serine/threonine-protein kinase 25 (Homo sapiens) (UniProt O00506); assay: Inhibition of YSK1 (unknown origin) assessed as remaining activity at 1 uM by Kinome scan method relative to control
[19] = tested on: Receptor-type tyrosine-protein kinase FLT3 (Homo sapiens), P36888 [D835V]; assay: Inhibition of FLT3 D835V mutant (unknown origin) assessed as remaining activity at 1 uM by Kinome scan method relative to control
[20] = molecular target: Megakaryocyte-associated tyrosine-protein kinase (Homo sapiens) (UniProt P42679); assay: Inhibition of CTK (unknown origin) assessed as remaining activity at 1 uM by Kinome scan method relative to control; how it was run: as §1
[21] = tested on: Epidermal growth factor receptor (Homo sapiens), P00533 [UNDEFINED MUTATION]; assay: Inhibition of EGFR L747-T751del/Sins mutant (unknown origin) assessed as remaining activity at 1 uM by Kinome scan method relative to control
[22] = molecular target: Fibroblast growth factor receptor 1 (Homo sapiens) (UniProt P11362); assay: Inhibition of FGFR1 (unknown origin) assessed as remaining activity at 1 uM by Kinome scan method relative to control
[23] = molecular target: Tyrosine-protein kinase JAK3 (Homo sapiens) (UniProt P52333); assay: Inhibition of JAK3 JH1 domain (unknown origin) assessed as remaining activity at 1 uM by Kinome scan method relative to control
[24] = molecular target: Tyrosine-protein kinase JAK2 (Homo sapiens) (UniProt O60674); assay: Inhibition of JAK2 JH1 domain (unknown origin) assessed as remaining activity at 1 uM by Kinome scan method relative to control
[25] = molecular target: Mitogen-activated protein kinase kinase kinase 3 (Homo sapiens, UniProt Q99759); assay: Inhibition of MAP3K3 (unknown origin) in presence of ATP by enzymatic assay
[26] = molecular target: Serine/threonine-protein kinase PRP4 homolog (Homo sapiens) (UniProt Q13523); assay: Inhibition of PRP4 (unknown origin) assessed as remaining activity at 1 uM by Kinome scan method relative to control
Chain of Serine/threonine-protein kinase PRP4 homolog (Homo sapiens) (Q13523 whole entry): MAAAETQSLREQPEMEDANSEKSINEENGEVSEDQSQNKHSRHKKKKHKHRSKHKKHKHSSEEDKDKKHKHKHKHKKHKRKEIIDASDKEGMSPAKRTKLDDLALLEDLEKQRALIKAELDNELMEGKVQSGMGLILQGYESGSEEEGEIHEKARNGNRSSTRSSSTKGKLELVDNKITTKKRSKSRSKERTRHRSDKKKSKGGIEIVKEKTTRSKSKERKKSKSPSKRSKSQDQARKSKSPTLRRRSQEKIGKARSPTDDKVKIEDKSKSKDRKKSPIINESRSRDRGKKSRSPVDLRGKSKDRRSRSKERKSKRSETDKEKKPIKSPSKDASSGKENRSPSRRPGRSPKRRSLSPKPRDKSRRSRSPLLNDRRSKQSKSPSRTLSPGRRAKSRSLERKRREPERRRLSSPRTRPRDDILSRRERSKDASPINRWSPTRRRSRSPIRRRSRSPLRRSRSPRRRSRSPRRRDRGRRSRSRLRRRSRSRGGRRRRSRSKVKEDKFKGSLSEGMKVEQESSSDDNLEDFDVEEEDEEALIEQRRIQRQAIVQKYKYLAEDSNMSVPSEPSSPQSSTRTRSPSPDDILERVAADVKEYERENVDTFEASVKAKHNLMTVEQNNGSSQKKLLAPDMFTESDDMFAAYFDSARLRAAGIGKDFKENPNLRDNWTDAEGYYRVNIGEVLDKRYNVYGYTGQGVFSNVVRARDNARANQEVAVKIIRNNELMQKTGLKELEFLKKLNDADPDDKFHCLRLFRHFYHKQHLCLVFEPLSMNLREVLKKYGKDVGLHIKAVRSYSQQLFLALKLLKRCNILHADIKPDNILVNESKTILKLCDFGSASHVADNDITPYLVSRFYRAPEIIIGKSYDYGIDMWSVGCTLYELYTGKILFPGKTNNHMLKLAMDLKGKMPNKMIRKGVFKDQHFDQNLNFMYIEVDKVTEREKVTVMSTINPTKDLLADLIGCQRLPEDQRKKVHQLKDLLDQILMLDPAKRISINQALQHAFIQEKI

Chain of Serine/threonine-protein kinase 25 (Homo sapiens) (O00506 whole entry, looked up): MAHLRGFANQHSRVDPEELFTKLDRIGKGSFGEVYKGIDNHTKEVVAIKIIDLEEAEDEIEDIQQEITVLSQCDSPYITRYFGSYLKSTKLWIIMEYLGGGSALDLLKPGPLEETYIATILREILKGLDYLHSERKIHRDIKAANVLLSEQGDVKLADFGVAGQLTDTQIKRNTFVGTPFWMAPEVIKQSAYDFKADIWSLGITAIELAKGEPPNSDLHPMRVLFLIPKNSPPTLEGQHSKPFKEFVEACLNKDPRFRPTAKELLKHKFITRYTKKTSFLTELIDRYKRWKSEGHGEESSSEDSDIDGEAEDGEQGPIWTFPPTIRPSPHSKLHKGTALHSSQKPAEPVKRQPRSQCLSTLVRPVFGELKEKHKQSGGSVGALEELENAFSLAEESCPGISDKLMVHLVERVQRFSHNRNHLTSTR
Chain of Ephrin type-B receptor 6 (Homo sapiens) (O15197 whole entry): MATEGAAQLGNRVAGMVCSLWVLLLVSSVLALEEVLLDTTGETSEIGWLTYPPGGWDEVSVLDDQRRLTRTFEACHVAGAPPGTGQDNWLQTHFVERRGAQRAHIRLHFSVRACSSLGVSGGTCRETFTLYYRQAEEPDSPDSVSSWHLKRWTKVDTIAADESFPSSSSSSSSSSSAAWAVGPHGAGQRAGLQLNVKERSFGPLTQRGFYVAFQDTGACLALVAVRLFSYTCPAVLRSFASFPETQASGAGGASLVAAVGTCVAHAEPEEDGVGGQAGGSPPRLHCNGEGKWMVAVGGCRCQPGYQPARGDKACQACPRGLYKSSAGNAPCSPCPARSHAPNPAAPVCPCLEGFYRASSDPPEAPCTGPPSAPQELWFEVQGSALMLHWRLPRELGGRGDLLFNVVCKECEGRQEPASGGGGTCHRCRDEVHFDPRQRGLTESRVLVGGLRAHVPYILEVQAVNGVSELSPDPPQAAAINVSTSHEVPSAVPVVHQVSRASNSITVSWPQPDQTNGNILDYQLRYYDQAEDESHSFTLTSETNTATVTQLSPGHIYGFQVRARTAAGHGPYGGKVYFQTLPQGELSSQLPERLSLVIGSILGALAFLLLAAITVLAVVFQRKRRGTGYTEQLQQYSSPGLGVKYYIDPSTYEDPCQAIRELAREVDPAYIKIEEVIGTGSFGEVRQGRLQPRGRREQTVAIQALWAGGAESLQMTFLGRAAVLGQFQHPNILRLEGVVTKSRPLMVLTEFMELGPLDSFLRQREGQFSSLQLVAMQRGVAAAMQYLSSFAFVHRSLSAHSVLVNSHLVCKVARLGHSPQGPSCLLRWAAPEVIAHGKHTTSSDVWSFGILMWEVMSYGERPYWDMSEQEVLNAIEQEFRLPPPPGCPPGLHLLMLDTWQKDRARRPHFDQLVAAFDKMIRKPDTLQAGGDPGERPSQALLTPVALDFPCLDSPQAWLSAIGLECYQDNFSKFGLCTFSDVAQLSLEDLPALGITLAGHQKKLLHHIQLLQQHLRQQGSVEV
Chain of Tyrosine-protein kinase TXK (Homo sapiens) (P42681 whole entry): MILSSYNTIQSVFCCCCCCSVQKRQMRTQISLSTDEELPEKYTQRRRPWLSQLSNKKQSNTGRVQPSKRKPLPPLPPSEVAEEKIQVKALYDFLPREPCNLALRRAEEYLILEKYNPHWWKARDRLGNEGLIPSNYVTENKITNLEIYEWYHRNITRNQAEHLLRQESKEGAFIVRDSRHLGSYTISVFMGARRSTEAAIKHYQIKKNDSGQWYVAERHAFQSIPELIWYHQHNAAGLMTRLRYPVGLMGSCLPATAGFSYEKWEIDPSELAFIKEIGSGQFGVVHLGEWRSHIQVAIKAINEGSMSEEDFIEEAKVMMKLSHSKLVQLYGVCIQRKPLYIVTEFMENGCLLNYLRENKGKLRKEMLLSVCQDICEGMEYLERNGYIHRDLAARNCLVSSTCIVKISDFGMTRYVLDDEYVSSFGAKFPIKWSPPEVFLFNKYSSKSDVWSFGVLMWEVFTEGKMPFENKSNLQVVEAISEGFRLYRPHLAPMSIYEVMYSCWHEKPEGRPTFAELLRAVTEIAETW
Chain of Fibroblast growth factor receptor 1 (Homo sapiens) (P11362 22-822 limits assumed): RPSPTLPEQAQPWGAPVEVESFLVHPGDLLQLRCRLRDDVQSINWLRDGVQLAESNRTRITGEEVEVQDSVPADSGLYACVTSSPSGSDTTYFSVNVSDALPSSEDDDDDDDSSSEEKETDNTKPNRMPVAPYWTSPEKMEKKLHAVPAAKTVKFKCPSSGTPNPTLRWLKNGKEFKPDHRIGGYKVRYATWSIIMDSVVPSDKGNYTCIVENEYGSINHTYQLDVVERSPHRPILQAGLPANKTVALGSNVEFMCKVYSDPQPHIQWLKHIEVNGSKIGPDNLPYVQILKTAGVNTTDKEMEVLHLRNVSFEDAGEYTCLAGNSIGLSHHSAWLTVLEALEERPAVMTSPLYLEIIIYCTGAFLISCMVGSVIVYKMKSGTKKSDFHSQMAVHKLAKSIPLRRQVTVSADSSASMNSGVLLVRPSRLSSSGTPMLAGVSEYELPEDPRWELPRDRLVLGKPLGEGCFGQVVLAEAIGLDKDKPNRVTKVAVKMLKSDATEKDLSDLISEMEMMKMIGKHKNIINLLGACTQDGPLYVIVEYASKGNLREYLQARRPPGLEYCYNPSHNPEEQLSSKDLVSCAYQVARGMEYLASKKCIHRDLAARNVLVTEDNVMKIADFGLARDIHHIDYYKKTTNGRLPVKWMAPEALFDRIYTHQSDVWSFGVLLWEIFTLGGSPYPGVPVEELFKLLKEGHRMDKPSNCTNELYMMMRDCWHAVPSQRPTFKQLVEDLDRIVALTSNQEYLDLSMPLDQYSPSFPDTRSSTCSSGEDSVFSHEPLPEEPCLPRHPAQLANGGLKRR
Chain of Epidermal growth factor receptor (Homo sapiens), P00533 [UNDEFINED MUTATION] (P00533 whole entry, looked up, stated change not applied): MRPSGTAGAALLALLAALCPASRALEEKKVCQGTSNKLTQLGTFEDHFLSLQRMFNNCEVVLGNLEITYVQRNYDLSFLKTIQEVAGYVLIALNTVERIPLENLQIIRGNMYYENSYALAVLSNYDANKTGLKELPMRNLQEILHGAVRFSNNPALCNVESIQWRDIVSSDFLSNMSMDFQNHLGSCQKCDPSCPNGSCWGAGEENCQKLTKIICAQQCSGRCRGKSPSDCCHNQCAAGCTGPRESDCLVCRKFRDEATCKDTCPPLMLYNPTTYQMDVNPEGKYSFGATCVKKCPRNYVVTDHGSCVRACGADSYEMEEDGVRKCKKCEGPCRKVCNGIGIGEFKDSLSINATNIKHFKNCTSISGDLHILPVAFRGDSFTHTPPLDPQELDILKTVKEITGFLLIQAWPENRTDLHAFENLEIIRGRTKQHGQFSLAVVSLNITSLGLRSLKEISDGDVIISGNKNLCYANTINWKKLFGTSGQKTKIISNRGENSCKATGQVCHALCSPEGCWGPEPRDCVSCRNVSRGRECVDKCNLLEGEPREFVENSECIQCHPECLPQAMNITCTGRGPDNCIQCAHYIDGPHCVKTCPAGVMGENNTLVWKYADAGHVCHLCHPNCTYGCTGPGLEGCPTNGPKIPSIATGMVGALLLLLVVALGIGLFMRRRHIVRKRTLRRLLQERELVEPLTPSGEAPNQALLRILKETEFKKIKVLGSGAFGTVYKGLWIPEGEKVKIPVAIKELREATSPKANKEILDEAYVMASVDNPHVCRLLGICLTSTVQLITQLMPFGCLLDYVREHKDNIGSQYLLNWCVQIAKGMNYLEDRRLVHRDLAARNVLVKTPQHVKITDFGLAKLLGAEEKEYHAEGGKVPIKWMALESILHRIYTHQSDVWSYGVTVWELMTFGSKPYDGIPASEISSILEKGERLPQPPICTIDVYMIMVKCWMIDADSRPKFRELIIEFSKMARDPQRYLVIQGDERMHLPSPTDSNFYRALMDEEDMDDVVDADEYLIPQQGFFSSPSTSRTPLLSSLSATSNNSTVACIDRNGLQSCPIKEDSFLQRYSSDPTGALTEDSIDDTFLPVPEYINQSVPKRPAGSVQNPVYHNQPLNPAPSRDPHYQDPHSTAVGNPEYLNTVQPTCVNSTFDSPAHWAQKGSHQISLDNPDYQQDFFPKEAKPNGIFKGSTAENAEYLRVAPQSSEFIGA

## CN1C(=O)c2sccc2N(C)c2nc(Nc3ccc(S(N)(=O)=O)cc3)ncc21
[1]
  Activity: 50%
[2]
  Activity: 90%
[3]
  Activity: 95%
Primary hepatocyte
  inhibition: Active
[4]
  Kd: 34 nM
[5]
  Activity: 97%
[6]
  IC50: 355 nM
[7]
  Activity: 91%
[8]
  Activity: 100%
[9]
  Activity: 100%
[10]
  Activity: 100%
[11]
  Activity: 81%
[12]
  Activity: 40%
[13]
  Activity: 100%
[14]
  Activity: 96%
[15]
  Activity: 100%
[16]
  Activity: 91%
[17]
  Activity: 28%
[18]
  Activity: 94%
[19]
  Activity: 18%
[20]
  Activity: 59%
[21]
  Activity: 67%
[22]
  Activity: 88%
[23]
  Activity: 73%
[24]
  Activity: 15%
[25]
  IC50: 38.4 nM
[26]
  Activity: 97%
